The list is not random: actives were taken first. Their share in the collection is about 7.2%.
PLAP activator: activates human placental alkaline phosphatase; purified PLAP enzyme, luminescent substrate read-out; stronger effect = higher value; 96,000 tested, 1.2% active; AID 696; activation fold at 20 µM; in the data active = activation fold above about 2
Target sequence (P05187 whole entry, looked up): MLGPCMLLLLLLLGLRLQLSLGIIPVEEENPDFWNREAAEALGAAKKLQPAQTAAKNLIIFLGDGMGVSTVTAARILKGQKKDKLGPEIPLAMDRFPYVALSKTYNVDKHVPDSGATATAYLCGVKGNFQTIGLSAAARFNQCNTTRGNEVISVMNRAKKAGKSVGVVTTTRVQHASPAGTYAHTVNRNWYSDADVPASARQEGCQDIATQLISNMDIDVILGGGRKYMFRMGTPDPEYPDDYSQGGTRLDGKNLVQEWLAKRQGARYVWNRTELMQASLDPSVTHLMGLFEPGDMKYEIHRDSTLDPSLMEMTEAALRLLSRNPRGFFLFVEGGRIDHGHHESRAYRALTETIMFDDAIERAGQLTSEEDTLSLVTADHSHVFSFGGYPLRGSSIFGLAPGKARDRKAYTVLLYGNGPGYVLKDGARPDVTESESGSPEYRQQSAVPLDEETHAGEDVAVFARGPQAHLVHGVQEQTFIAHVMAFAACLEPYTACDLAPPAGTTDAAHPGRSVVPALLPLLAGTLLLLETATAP
Ecoli WT expand: E. coli BW25113 growth inhibition, expanded screen; 98,000 tested, 0.15% active; AID 710; OD600 absorbance; growth inhibition, % at 100 µM;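 active = growth inhibition above about 50% at one test dose, limit read from the data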;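 also: growth measured after 20 h incubation at 37 °C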
PostGolgi ctrl: inhibits growth of the yeast control strain; efflux-deficient yeast background strain, growth absorbance A615, 16 h; inhibition, % at 10 µM; 98,000 tested, 5% active; AID 738
Ecoli tolC: growth inhibitors of E. coli BW25113 tolC mutant. OD615. growth inhibition, % at 10 µM (by protocol). 65,000 tested, 2.2% active. AID 573;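 active = growth inhibition at or above a cutoff equal to the mean over every tested compound plus 3 SD, cut at about 60% in these data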;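 also: growth measured after 20 h incubation at 37 °C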
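test system = E. coli BW25113 ΔtolC::kan bacteria | medium = LB with kanamycin 50 µg/mL | signal = OD at 615 nm | schedule = 37 °C, 20 h exposure | evaluation = % inhibition of E. coli growth | compound dosing = one dose of 10 µM final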
PostGolgi yeast: growth inhibition of a yeast mutant, post-Golgi transport screen; AID 739; post-Golgi transport phenotypic cell assay; 98,000 tested, 0.9% active; inhibition, % at 10 µM;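 also: yeast cells grown in 1536-well plates; yeast grown about 18 h at 30C before absorbance read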
Active calls of the source: *; · = no result given. Rule as the data show it, unless noted: active = inhibition above about 30%; inactive = the rest.

SMILES	PLAP activator	Ecoli WT expand	PostGolgi ctrl	Ecoli tolC	PostGolgi yeast
Cc1noc(NS(=O)(=O)c2ccc(NC(=O)CSc3nc4ccccc4s3)cc2)c1C	1.1	6	33*	42	-3
Cc1ccc2nc(-c3ccc4c(c3)OCCO4)cc(C(=O)O)c2c1	1	-5	7	13	-2
O=C(CN1CCN(c2ccccc2)CC1)Nc1ccc(OCc2ccccc2)cc1	0.9	-8	48*	·	2
CCC(C)NCC(=O)Nc1sc2c(c1C(N)=O)CCC2 (centres undefined)	0.9	5	5	·	17
Cc1cccc(N(CC(=O)NCc2ccc3c(c2)OCO3)C(=O)CCC(=O)Nc2ccccn2)c1	1.6	1	-1	6	1
O=C(O)c1ccc(COc2ccc(/C=N/NC(=O)c3cccs3)cc2)cc1	1.1	-4	10	·	-1
Clc1ccc(-n2nnnc2SCc2c(-c3ccccc3)nc3sccn23)cc1	1.2	-17	35*	12	1
c1ccc(Cn2c(CNc3nc4ccccc4n3CCN3CCOCC3)nc3ccccc32)cc1	2.8*	3	8	19	5
COc1cccc(N2C(=O)C(c3ccccc3)=C(c3nc4ccccc4s3)C2NC(C)=O)c1 (centres undefined)	1.2	0	8	·	-3
O=C(CSc1nnc(-c2ccccc2)n1Cc1ccccc1)NC1CC1	1.3	1	-1	-5	-7
Cn1cc(C(=O)c2ccc(Cl)cc2)cc1-c1nc2ccccc2n1C	1	-12	40*	54	9
CS(=O)(=O)N1CCc2cc(-c3csc(NC(=O)Cc4cccs4)n3)ccc21	0.8	-14	0	62*	-5
CCN(CC(=O)Nc1ccc2c(c1)OCO2)Cc1nc2ccccc2c(=O)[nH]1	·	3	31*	4	-8
O=C(c1ccco1)N1CCN(c2ncnc3c(-c4ccccc4)nsc23)CC1	0.9	-16	23	31	-8
COc1ccc(Cl)cc1C(=O)CSc1nnnn1C1CCCC1	1.5	-13	35*	58	20
N=c1c2c(-c3ccccc3)c(-c3ccccc3)n(Cc3ccco3)c2ncn1Cc1ccccc1	1.5	7	34*	·	75*
CCN(CCNC(=O)CN1CCN(Cc2ccc(Cl)cc2)C1=O)c1ccccc1	1.8	2	16	20	-2
Cc1onc(-c2ccccc2Cl)c1C(=O)Nc1sc2c(c1C#N)CCC2	1.3	-19	30*	83*	-10
CCCCS(=O)CC(COc1ccc(Cl)cc1)OC(=O)c1ccccc1 (centres undefined)	1.7	-12	42*	35	-4
Cc1csc(SCC(=O)Nc2ncc(Cl)c(C)c2Cl)n1	0.9	9	-3	·	5
CCN(CCCNC(=O)c1c(C)cc(=O)oc1C)c1ccccc1	1.7	-2	25	-3	-3
COc1ccc2nc(SCc3nc(N)nc(Nc4ccccc4)n3)[nH]c2c1	2.5*	6	8	30	-7
CC1CCCCN1C(=O)CSCC(=O)Nc1nc(-c2cccs2)cs1 (centres undefined)	·	-6	73*	28	-1
COc1cccc(Nc2nc3ccccc3n3cnnc23)c1	1.6	3	33*	·	-7
COc1cc(OC)cc(C(=O)NCC(=O)N2CCCCC2)c1	0.9	4	6	-17	-3
SMILES	PLAP activator	Ecoli WT expand	PostGolgi ctrl	Ecoli tolC	PostGolgi yeast
O=C(C=C1CCN(c2ncc(C(F)(F)F)cc2Cl)CC1)NNC(=O)Nc1ccc(Cl)cc1	1	-8	2	·	-4
Cc1nc2c(C(=O)N3CCN(C)CC3)cnn2c(C)c1Cc1ccc(Cl)cc1	2.1*	-9	5	·	0
O=C(c1ccc(Cl)c(Cl)c1)N(Cc1ccco1)c1ccc(O)cc1	1.1	3	25	100*	0
Cc1nn(-c2ccc(F)cc2)c2sc(C(=O)N3CCCCCC3)cc12	0.9	-22	31*	97*	-7
COc1cc(NC2c3ccccc3C(=O)N2Cc2ccc3c(c2)OCO3)cc(OC)c1OC (centres undefined)	1.1	-1	14	·	-6
CCN(CC)C(=O)C(=O)c1cccn1-c1cccc(-n2cccc2C(=O)C(=O)N(CC)CC)c1C#N	1.4	6	5	·	9
COc1cc(C(=O)Nc2cc(C(F)(F)F)ccc2Cl)cc(OC)c1OC	0.9	-5	1	·	-1
O=C(Cc1ccc(Br)cc1)NC1CCCCC1	0.9	-6	6	·	7
O=C(CNS(=O)(=O)c1cccs1)N1CCc2ccccc2C1	1	2	10	1	4
O=C(C=C1SCCS1)/C=C/c1ccco1	1	12	32*	·	-5
Cc1cc(N2CCN(C(=O)c3ccco3)CC2)n2nc(C)c(-c3ccc(Cl)cc3)c2n1	1.7	·	·	-1	·
N=c1n(CCN2CCCCC2)c2ccccc2n1CC(O)c1cccc(Br)c1 (centres undefined)	2*	18	22	35	8
CC(C)Sc1nc(N2CCOCC2)c2c(c1C#N)CC(C)(C)N(C)C2	2*	-2	2	·	-7
Cc1ccc2[nH]c(=O)c(C(c3nnnn3C3CCCC3)N(Cc3cccnc3)Cc3ccco3)cc2c1 (centres undefined)	1	-12	5	63*	-6
CC(C)CCOc1ccc(Cl)cc1CN1CCOCC1	1.8	6	37*	7	32*
Cc1ccccc1C(=O)Nc1cccc(NC(=O)Cn2cnc3c(=O)n(C)c(=O)n(C)c32)c1	1	0	1	-1	-6
CCOC(=O)c1sc(C)c2c1NC(C)(c1cccs1)NC2=O (centres undefined)	1	-5	18	15	25
COc1cc(/C=N/NC(=O)c2cnn3c(C)cc(-c4ccccc4)nc23)ccc1O	1.1	-18	34*	·	-1
O=C1c2ccccc2C(=O)C1c1ccc2ccccc2n1	0.7	-4	13	-13	-6
Cc1ccccc1C(=O)NNC(=O)c1ccc(F)cc1	1	4	-1	·	-1
COc1cccc(CN(Cc2cccnc2)S(=O)(=O)c2ccc(-n3cnnn3)c(C)c2)c1OC	1.6	4	5	16	11
CCCNC(=O)c1c(N)n(-c2cccc(OC)c2)c2nc3ccccc3nc12	1.2	-1	50*	24	33*
CCCC(c1nnnn1C1CCCC1)N1CCN(c2ccccc2F)CC1 (centres undefined)	1.5	-7	67*	5	19
COc1ccc(OC)c(NC(=O)c2nnn(Cc3ccccc3C)c2N)c1	1.2	-3	34*	18	-10
O=c1c2ccccc2nc(-c2ccccc2)n1Cc1ccco1	0.9	1	5	29	-1
COC(=O)c1cc(NS(=O)(=O)c2ccc3c(c2)CCC(=O)N3)cc(C(=O)OC)c1	1.2	3	-5	8	9
COc1ccc(Cl)cc1C(=O)CSc1nnnn1C1CCCCC1	1.3	-10	29	·	-12
COc1ccc(-c2cc(C(=O)N3CC4(C)CC3CC(C)(C)C4)no2)cc1OC (centres undefined)	1	-6	16	71*	7
COc1cc2c(cc1NS(=O)(=O)N1CCCC1)oc1ccccc12	1	-12	49*	·	21
